What was measured:
[1] = target: T1, Lethal factor (Bacillus anthracis) (UniProt P15917); conditions: at 1 mM
T1 sequence (whole entry): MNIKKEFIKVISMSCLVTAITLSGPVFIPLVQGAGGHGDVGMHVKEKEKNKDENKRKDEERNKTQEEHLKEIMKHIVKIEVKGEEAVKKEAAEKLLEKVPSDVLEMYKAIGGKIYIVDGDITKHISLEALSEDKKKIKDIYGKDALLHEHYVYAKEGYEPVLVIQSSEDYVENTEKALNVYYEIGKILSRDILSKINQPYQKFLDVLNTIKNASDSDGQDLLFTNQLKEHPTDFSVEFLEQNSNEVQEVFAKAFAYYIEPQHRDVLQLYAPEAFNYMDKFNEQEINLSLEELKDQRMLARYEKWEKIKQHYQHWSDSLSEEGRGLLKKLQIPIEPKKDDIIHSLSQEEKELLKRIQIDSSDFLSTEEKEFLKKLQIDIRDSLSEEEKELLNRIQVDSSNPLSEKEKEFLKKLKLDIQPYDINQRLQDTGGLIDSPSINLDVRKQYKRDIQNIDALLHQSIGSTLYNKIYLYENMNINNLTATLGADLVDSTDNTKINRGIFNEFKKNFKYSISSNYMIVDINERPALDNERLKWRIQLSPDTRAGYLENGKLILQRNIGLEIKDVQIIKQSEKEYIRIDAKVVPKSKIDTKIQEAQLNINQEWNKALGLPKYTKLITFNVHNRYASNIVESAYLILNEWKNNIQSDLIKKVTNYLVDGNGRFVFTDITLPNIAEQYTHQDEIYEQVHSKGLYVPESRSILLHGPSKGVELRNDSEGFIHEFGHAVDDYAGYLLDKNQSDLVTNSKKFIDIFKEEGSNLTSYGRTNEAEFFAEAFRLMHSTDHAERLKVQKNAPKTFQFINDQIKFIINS

[2] = target: T2, Nitric oxide synthase, inducible (Mus musculus) (UniProt P29477); conditions: at 1 mM;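 note: recombinant enzyme, activity read out colorimetrically after 40 min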
T2 sequence (whole entry): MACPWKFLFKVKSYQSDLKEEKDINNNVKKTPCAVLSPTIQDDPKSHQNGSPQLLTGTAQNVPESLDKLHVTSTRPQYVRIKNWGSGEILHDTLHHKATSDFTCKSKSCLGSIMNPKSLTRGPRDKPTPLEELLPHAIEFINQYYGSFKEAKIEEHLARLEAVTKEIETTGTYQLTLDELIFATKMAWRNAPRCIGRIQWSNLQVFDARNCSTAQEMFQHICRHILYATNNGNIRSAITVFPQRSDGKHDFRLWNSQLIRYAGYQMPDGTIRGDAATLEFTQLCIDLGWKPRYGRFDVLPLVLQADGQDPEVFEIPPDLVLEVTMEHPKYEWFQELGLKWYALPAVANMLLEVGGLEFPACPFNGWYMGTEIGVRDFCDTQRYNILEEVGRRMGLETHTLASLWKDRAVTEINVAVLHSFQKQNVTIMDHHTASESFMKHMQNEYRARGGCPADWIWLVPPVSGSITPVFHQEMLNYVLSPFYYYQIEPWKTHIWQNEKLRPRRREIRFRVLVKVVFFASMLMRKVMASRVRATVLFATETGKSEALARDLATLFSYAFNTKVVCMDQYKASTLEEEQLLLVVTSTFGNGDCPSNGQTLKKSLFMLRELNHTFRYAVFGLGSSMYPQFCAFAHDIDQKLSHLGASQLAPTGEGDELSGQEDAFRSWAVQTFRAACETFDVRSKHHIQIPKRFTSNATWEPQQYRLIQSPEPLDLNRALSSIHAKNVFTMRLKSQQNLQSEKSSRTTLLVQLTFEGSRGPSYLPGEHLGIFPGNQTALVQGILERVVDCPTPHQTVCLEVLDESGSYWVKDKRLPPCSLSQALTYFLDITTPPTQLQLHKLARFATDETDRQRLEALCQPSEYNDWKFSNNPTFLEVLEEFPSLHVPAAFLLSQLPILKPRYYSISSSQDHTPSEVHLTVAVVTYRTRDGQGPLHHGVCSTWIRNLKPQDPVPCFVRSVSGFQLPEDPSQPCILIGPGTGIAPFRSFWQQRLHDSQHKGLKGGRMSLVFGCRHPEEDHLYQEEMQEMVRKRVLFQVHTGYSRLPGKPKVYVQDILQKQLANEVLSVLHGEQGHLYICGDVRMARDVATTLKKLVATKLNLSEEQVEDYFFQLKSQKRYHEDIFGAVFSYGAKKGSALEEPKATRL

[3] = target: T3, 72 kDa type IV collagenase (Homo sapiens, UniProt P08253); conditions: at 1 mM
Target sequence in this assay (P08253 110-660 limits assumed): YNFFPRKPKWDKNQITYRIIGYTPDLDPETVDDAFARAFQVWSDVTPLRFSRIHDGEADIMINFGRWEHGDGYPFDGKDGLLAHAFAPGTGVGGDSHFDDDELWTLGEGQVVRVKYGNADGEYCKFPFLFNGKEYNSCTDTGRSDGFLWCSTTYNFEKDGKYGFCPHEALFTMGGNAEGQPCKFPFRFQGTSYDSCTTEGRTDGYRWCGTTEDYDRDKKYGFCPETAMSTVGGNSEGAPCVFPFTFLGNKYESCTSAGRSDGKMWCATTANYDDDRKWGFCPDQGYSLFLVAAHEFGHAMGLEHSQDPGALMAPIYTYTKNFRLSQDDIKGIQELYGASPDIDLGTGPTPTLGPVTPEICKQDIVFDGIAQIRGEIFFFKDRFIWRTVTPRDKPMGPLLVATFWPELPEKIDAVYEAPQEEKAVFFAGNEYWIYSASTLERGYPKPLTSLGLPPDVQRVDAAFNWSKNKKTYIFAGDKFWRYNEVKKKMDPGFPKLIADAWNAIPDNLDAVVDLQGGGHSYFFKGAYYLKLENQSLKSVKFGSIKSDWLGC

[4] = target: T4, Polyunsaturated fatty acid 5-lipoxygenase (Homo sapiens) (UniProt P09917); assay: Inhibition of human recombinant 5-lipoxygenase at 1 mM after 10 mins by fluorescence assay
T4 sequence (whole entry): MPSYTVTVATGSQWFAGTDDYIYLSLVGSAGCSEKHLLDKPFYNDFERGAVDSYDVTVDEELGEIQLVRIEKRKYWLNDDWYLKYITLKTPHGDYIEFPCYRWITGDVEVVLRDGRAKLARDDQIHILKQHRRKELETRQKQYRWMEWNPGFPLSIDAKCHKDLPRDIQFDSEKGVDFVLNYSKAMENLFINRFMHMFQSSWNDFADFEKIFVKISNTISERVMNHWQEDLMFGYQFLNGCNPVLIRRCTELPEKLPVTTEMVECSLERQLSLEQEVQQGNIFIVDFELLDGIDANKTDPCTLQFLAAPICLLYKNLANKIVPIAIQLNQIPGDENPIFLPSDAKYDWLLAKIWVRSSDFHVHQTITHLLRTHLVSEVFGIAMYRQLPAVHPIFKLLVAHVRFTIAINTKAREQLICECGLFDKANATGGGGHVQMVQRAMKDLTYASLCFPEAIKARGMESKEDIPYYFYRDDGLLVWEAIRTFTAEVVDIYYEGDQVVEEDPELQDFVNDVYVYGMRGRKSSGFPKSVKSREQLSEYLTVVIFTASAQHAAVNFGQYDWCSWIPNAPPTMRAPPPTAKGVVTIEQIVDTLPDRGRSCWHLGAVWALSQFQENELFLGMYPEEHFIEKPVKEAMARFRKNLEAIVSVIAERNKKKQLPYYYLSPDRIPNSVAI

[5] = target: Stromelysin-1 (Homo sapiens) (UniProt P08254); conditions: at 1 mM;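 note: recombinant enzyme, inhibition read after a 30 min incubation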
[6] = target: T5, Interstitial collagenase (Homo sapiens) (UniProt P03956); conditions: at 1 mM;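 note: recombinant human enzyme, with inhibition measured after 30 min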
T5 sequence (whole entry): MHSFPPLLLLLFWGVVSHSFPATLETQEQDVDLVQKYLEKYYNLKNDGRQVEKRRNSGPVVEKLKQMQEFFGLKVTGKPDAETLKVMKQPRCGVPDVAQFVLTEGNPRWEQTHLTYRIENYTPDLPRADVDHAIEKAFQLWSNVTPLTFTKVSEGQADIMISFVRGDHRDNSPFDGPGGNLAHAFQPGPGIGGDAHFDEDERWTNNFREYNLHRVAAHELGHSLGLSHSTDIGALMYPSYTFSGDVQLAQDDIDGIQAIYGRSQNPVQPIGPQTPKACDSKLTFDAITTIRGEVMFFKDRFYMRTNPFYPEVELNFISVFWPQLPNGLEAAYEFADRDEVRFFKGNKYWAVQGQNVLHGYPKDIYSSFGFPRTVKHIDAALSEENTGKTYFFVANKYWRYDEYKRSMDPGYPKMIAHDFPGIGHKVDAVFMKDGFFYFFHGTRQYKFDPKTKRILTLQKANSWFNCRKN

[7] = target: T6, Tyrosinase (Agaricus bisporus) (UniProt O42713); conditions: at 1 mM;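 note: inhibition measured at 10 min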
T6 sequence (whole entry): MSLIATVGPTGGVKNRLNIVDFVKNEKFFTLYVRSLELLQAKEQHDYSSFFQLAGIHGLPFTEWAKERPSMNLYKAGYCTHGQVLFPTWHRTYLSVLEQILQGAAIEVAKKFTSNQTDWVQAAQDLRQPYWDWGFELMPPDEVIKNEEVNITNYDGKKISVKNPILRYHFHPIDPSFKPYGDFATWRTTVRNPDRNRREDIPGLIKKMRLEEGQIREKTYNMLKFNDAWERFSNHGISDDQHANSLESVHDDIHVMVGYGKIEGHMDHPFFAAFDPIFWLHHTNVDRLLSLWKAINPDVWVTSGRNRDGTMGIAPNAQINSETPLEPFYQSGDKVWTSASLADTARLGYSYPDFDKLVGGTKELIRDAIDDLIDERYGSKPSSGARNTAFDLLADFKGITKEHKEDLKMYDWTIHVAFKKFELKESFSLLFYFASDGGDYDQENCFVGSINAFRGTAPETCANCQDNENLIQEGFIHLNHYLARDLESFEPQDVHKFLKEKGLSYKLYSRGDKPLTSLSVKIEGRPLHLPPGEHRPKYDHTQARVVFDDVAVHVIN

[8] = target: Neutrophil collagenase (Homo sapiens) (UniProt P22894); conditions: at 1 mM;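 note: recombinant human MMP8 enzyme, percent inhibition read after 30 min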
[9] = target: Matrix metalloproteinase-9 (Homo sapiens) (UniProt P14780); conditions: at 1 mM;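 note: recombinant human MMP9, activity read after 30 min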
[10] = target: T3, 72 kDa type IV collagenase; assay: Inhibition of human recombinant MMP2 after 30 mins
Procedure, shortened: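 Enzyme (1.16 U) preincubated 30 min at 37 °C with fragment in 50 mM HEPES, 10 mM CaCl2, 0.05% Brij-35, pH 7.5. Fluorogenic Mca peptide substrate (4 μM final) then added. Rate of fluorescence increase compared with no-inhibitor control (100%). Single-point 25 μM final for the 8-hydroxyquinoline sublibrary. IC50 fitted to dose-response curves from serial dilutions of DMSO stocks.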
Target sequence in this assay (P08253 whole entry): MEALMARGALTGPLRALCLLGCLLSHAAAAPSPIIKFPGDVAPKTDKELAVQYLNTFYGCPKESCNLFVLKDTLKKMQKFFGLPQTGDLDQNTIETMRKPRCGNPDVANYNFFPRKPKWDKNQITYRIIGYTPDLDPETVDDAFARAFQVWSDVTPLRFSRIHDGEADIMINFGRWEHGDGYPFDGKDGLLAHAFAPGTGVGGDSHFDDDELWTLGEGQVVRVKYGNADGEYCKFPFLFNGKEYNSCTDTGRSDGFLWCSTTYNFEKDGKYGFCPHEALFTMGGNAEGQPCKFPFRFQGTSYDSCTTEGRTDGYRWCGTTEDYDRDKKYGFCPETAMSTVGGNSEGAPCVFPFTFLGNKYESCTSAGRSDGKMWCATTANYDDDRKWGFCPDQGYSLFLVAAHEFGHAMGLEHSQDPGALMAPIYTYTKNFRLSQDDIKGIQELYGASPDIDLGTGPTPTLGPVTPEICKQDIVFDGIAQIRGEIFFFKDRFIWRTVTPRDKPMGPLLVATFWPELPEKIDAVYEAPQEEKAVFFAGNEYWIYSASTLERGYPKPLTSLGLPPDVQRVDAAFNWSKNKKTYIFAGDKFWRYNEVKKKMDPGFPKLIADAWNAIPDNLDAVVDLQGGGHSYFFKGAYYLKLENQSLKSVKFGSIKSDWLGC

Chain of Matrix metalloproteinase-9 (Homo sapiens) (P14780 whole entry): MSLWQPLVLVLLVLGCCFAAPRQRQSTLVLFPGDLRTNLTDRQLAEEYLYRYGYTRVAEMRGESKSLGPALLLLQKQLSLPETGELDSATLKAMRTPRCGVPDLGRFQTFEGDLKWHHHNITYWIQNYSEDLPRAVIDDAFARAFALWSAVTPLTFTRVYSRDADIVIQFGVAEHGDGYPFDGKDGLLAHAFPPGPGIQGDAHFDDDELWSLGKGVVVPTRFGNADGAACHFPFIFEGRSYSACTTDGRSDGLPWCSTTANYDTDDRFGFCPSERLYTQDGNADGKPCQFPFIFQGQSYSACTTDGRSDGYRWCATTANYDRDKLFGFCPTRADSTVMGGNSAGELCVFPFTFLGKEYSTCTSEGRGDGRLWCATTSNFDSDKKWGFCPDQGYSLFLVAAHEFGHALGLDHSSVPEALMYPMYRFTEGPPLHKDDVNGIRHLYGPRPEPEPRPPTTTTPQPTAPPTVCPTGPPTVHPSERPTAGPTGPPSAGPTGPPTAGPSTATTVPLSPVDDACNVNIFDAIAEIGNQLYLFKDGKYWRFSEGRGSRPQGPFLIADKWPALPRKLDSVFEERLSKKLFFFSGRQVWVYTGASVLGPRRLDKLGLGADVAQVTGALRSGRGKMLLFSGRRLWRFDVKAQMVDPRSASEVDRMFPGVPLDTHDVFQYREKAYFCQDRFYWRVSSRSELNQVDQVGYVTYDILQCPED
Chain of Stromelysin-1 (Homo sapiens) (P08254 100-477 limits assumed): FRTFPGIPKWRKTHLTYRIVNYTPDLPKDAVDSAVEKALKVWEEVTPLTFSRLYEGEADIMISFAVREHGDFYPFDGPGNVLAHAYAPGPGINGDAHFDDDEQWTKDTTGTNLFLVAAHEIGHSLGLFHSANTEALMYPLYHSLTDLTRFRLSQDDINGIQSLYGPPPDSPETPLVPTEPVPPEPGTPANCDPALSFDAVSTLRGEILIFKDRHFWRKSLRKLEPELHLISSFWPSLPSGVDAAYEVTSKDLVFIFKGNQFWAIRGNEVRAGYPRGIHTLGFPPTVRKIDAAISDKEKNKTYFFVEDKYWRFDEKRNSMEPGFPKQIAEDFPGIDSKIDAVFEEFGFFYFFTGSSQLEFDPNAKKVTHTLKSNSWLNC
Chain of Neutrophil collagenase (Homo sapiens) (P22894 101-467 limits assumed): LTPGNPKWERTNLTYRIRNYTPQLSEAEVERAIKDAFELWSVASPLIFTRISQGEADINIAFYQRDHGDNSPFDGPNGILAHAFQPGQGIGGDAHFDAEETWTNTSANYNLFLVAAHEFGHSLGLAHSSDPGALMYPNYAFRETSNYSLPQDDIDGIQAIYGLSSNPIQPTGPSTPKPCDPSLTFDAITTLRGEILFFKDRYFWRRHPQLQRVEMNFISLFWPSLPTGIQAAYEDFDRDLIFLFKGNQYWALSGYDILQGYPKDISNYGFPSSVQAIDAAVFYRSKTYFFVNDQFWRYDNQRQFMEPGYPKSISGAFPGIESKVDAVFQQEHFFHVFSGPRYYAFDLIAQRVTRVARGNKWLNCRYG

Row | Compound | inhibition [1] [%] | inhibition [2] [%] | inhibition [3] [%] | inhibition [4] [%] | inhibition [5] [%] | inhibition [6] [%] | inhibition [7] [%] | inhibition [8] [%] | inhibition [9] [%] | IC50 [10] [mM]
1 | O=C(O)c1c(O)cccc1O | 15 | 17 | -6 | 38 | -4 | 0 | 95 | -5 |  | 
2 | O=C(O)c1cccc(O)n1 | 81 | 6 |  | 38 | 0 | 16 | 95 | 20 | 16 | 
3 | CC(=O)CC(C)=O | 5 | -6 | -5 | 42 | -4 | 10 | 77 | -6 |  | 
4 | O=C(O)c1nc(Cl)ccc1Cl |  | 20 | 0 | 27 | 0 | 12 | 96 | 18 | 18 | 
5 | CC(=O)C(Cl)C(C)=O | 9 | 80 | -9 | 52 | -6 | 11 | 86 | -7 |  | 
6 | CC(=O)NO [ACETOHYDROXAMIC ACID] | 25 | 4 | 4 |  | 5 | 10 | -2 | 5 |  | 15
7 | Cc1ccc(C(=O)O)c(O)c1 | 11 | 15 |  | 17 | -1 | 8 | 97 | 16 | 10 | 
8 | Oc1cccnc1O |  | 0 |  | 90 | -7 | 8 | -9 | 7 | 21 | 
9 | Cc1cccc(C(=O)O)n1 | 47 | 8 |  | 21 | 48 | -9 | 25 | 3 | -6 | 
10 | CCC(C(C)=O)C(C)=O | 4 | -1 |  | 62 | 6 | 7 | 85 | 3 | 1 | 
11 | Cc1nc(O)cc(O)n1 |  | 1 | 2 | 62 | 22 | 14 | 12 | 14 | 4 | 
12 | O=c1[nH]ccc(=S)[nH]1 |  |  |  |  |  |  |  |  |  | 0.121
13 | O=C(O)c1ccc[nH]1 | 11 | 7 | 1 | 48 | -8 | 8 | 69 |  |  | 
14 | Nc1ccc2cccc(O)c2n1 | 59 | 38 | 100 | 66 | 87 | 96 |  | 91 | 100 | 
15 | O=C(O)c1cccnc1C(=O)O | 49 | 5 |  | 30 |  | 4 | 98 | 14 | -8 | 
16 | O=C(O)c1cccc2cccnc12 |  | 11 | 25 | 23 | 77 | 36 | -2 | 38 | 31 | 
